Experiment: Toxicity liver stage against HepG2, at 10uM
Assay type: cell-based
Set-up: test concentration 10 uM, cell line HepG2-A16-CD81EGFP
Conditions: human, HepG2-A16-CD81EGFP cells; read-out: INHIBITION
How it was run: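 Uninfected HepG2-A16-CD81EGFP cells, 3 × 10^3 per well, 1536-well, plated on prespotted compound at 10 μM final, parasite-free screening media added to match infected plates; puromycin 10 μM positive, DMSO 0.5% negative; run in parallel with 48 h PbLuc assay at 37 °C, 5% CO2; viability by CellTiter-Glo luminescence, normalized to controls.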

Structure (SMILES)	cytotoxicity at 10 µM [%]
CN(C)C(=O)NCc1nnc2n1CCN(Cc1cccs1)C2	-150
CN1CC(=O)N(c2cccc(F)c2)CC12CCN(Cc1ccco1)C2 (stereo unspecified)	4.06
CCc1cnc2c(c1Nc1ccncc1)c(=O)n(C)c(=O)n2C	1.86
Cn1ccnc1CN1CCC2(CC1)CN(CC1CC1)C(=O)CO2	1.7
COCCNC(=O)c1cc(OC)c2ccoc2c1	-2.49
CCS(=O)(=O)N1CCN(C(=O)c2ccc(Cn3cc(Br)cn3)cc2)CC1	-2.61
Cc1ncc(CNC(=O)c2nn(C)c3c2CS(=O)(=O)CC3)s1	-2.44
Cc1cc(C(=O)N2CCOCC2c2nc(C)c[nH]2)nc(O)n1 (stereo unspecified)	2.85
CCCN1CCCC(O)(c2nc(C)c(COc3ccccc3)s2)CC1 (stereo unspecified)	2.27
CCn1ncc(C(=O)NCCc2nc(-c3ccncc3)n[nH]2)c1C	6.87
CC(=O)N1CC(c2n[nH]c3ncccc23)C1	19.5
CC(C)c1nccn1-c1cncc(C2CCCN2Cc2cccnc2)n1 (stereo unspecified)	-6.27
COCCN1C(=O)CO[C@H]2CN(Cc3cccc(OC)c3F)C[C@@H]21	-0.0572
Cc1nc(NC2CCCC2)cc(C2CCN2C(=O)c2ccccn2)n1 (stereo unspecified)	-4.39
CS(=O)(=O)c1snnc1C1CCN(Cc2ccc3nccnc3c2)CC1	-6.14
CN1CCc2nc(C3CCCN(C(=O)CC4CCCCC4)C3)ncc2C1 (stereo unspecified)	-8.36
CC(=O)Nc1nc(C2CCN(C(C)=O)CC2)cs1	4.3
COCCCS(=O)(=O)N1CCN(C(C)(C)CO)CC1	-6.46
CN1CCC(N(Cc2ccco2)S(=O)(=O)c2ccc(Cl)cc2)CC1	-1.1
Cc1ccc(CN(c2cc(C)nc3nc(C(F)(F)F)nn23)C2CC2)cc1	-4.12
CC(C)Cc1cc(C(=O)N2CCCN(c3cccnn3)CC2)[nH]n1	-10.5
Cn1ccnc1C(=O)NCCS(=O)(=O)c1ccc(C(C)(C)C)cc1	3.62
COc1ccc(C(=O)NS(=O)(=O)c2cc(Cl)sc2Cl)cc1OC(F)F	-4.73

Structure (SMILES)	cytotoxicity at 10 µM [%]
Cc1nc(CN2CCCC2Cn2cccn2)nc2ccccc12 (stereo unspecified)	-51.7
Cc1ccccc1C1(C(=O)N2CCOC(C)C2)CCOCC1 (stereo unspecified)	5.33
COC(=O)C1CCN(C(=O)NCC(C)Cc2cccs2)CC1 (stereo unspecified)	-7.33
COCCCN(CCOC)C(=O)Nc1ccc(Br)cc1	6.66
Cc1nnc(CN2CCC(Oc3ccc(F)cc3)CC2)o1	-11.8
O=C(NCC1CC1)C1CSCN1S(=O)(=O)c1cc(F)cc(F)c1 (stereo unspecified)	6.35
FC(F)(F)c1c[nH]c(C2CCN(c3ncccn3)CC2)n1	-5.1
CS(=O)(=O)NCCN1CCOC2(CCc3ccccc32)C1 (stereo unspecified)	-9.63
CCc1nc(C2CCCN2c2ncc(Br)cn2)no1 (stereo unspecified)	-0.36
CCc1nnc2n1CC(CNc1cnc3ccccc3n1)CC2 (stereo unspecified)	-37.4
CCOCCCC(=O)NCC(c1ccccc1)N1CCc2sccc2C1 (stereo unspecified)	2.69
CN(Cc1ccc(Cl)s1)C(=O)CN1CC(n2cccn2)C1	-6.88
CSc1ccc(OCCN2CCC(n3cncn3)CC2)cc1	-12.6
N#Cc1ccsc1N1CCC(Sc2ncc[nH]2)C1=O (stereo unspecified)	2.72
Cc1cc(N2CCC(NC(C)Cc3ccsc3)CC2)nc(C)n1 (stereo unspecified)	-7.73
COCCCN(C)c1ncccc1I	2.28
CC(NCCN1CCC(N(C)C)CC1)c1ccc(Cl)s1 (stereo unspecified)	25.9
CN1CC(C(=O)NCCc2ccc3c(c2)OCCO3)CC1=O (stereo unspecified)	5.51
CN(CCc1ccccc1)c1cnn(C)c(=O)c1Br	-7.22
COc1ccccc1CN(C)c1nc2c(cnn2C)c(=O)[nH]1	40.6
Cc1cc(CCC(=O)N2CCOCC2)ccc1Br	12.5
Cc1cnn(CC2CN(CCN3CCCC3=O)CCO2)c1 (stereo unspecified)	-9.7
CCc1noc(C(C)N(C)CC(=O)Nc2ccc(C)cc2)n1 (stereo unspecified)	-6.42

Structure (SMILES)	cytotoxicity at 10 µM [%]
O=C(Cc1ccccc1F)N1CCN(C(=O)c2cccc(F)c2)CC1	7.7
CNc1cc(N2CCCC2CNCc2c[nH]nc2C(C)(C)C)ncn1 (stereo unspecified)	7.91
Cc1cn2c(=O)c(-c3ccnc(N[C@@H](C)CO)n3)cnc2s1	-13.7
Cc1[nH]c2ccccc2c1-c1ccnc(NC[C@H](O)CO)n1	8.9
CCOC(=O)CCCNc1nc(C(C)(C)C)nc2c1cnn2C	-0.627
Cc1cccnc1CC(C)Nc1ncc(C)c(N(C)C)n1 (stereo unspecified)	12.1
CCC(C)N1CCC(Oc2ccc(C(=O)NCCN(C)C)cc2Cl)CC1 (stereo unspecified)	-2.09
Cc1cc(C)n(C2CN(C(=O)CN3C(=O)CSc4ccccc43)C2)n1	-6.53
CCn1nc(C)c(CN2CCC(c3ccc(C(=O)O)cc3)C2)c1C (stereo unspecified)	4.22
CC(C)Cc1cc(CNc2nc(-c3cccnc3)nc3c2CNC3)no1	1.95
Cc1ccccc1C(C(=O)NCCN1CCC(CO)CC1)N(C)C (stereo unspecified)	-4.5
COCc1cc(CN(C)C(C(=O)O)c2cc(C)c(OC)c(C)c2)n[nH]1 (stereo unspecified)	1.07
CCC[C@H]1CN(Cc2cncn2C)C[C@@H]1NC(=O)C1(COC)CCC1	-8.26
CC(C)NS(=O)(=O)c1cc(C(=O)O)cc(-n2cc3c(n2)CCC3)c1	3.19
CN(C)C(C(=O)N1CC(c2ccccn2)C1)c1ccc2c(c1)OCO2 (stereo unspecified)	10.6
COC(=O)[C@]12CNC[C@H]1CN(Cc1nc(C)c[nH]1)C2	6.01
CC(=O)Nn1c(C)cc(CN2CCC(c3ccncc3)CC2)c1C	4.61
CCc1cc(N(C)Cc2nonc2C)nc(N2CCOCC2)n1	-8.07
OCCNc1cc(N2CCC(n3cc(C4CCCC4)nn3)CC2)ncn1	-9.72
O=C(c1cn(CC(=O)N2CCCCCC2)c2ccccc12)C1CC1	13.6
Cc1ccc2oc(=O)n(CCC(=O)N3CCN(C)C(=O)C3)c2c1	-15.6
CCCc1nc(C)cc(N2Cc3cnn(CCO)c3C2)n1	-129
O=C(c1cccc(CO)n1)N1CCCC1c1nc2cc(F)ccc2[nH]1 (stereo unspecified)	-1.26

Structure (SMILES)	cytotoxicity at 10 µM [%]
CCn1ncc(C(=O)N2CCN(CC3CCCO3)CC2)c1C (stereo unspecified)	-11.6
COCCNc1nc2c(c(NCCc3cccs3)n1)CCNCC2	3.96
CC(c1ccc(C(=O)NCCc2nc(N)cc(O)n2)o1)N1CCCCC1 (stereo unspecified)	-8.9
O=C1NC[C@@]2(C(=O)O)CN(Cc3cccc(Oc4ccccc4)c3)C[C@@H]12	-5.65
COC1CCCN(c2nc(C)nc3c2CCN(Cc2ccco2)CC3)C1 (stereo unspecified)	2.02
COc1ccc(N(c2ccc(C)cc2)c2ccc(C(=O)O)s2)cc1	-3.75
Cc1nc(C2CCCN2CC(=O)Nc2c(C)n[nH]c2C)no1 (stereo unspecified)	1.65
Cc1nnc(CN(C)C2CCCN(Cc3noc(C4CC4)n3)C2)o1 (stereo unspecified)	-2.51
Cn1ccnc1CN1CCCN(C(=O)c2ccc3ccccc3c2)CC1	-8.66
CC(NC(=O)NCC1(c2ccc(Cl)cc2)CC1)c1nncn1C (stereo unspecified)	-3.25
COc1ccccc1C1(C(=O)NCCN2CCCCC2)CCOCC1	-10.3
CCc1ccc(C(=O)O)cc1S(=O)(=O)Nc1ccc2c(c1)OCCO2	-4.07
Cc1cnn(CCNCc2csc(-c3ncccn3)n2)c1	-7.48
Cc1noc(CN2CCCC(Cn3nc(C)nc3C)C2)n1 (stereo unspecified)	-5.04
Cc1ccc(NC2CCN(C(=O)Cc3ccc(C)s3)CC2)nn1	-3.75
Cc1nc(C)n(CC2CCCN2c2ncnc3ccsc23)n1 (stereo unspecified)	7.61
OCCn1nccc1C1CCN(CCCOc2ccc(F)cc2)CC1	-4.3
CCOc1ncccc1NC(=O)N1CCc2ccccc2C1	-8.62
CC(=O)N1CCC(CN2CCN(Cc3nccn3C)C(C)C2)CC1 (stereo unspecified)	-15.4
Cc1ccc(-c2nnc(CN3CCc4cnc(C)nc4C3)o2)cc1	-6.95
CCc1ccc(CCC(=O)N2CCOCC2c2ncon2)cc1 (stereo unspecified)	-3.78
Cc1cccc(-c2ccc(C(=O)NCC3CCOC3)c(=O)[nH]2)c1 (stereo unspecified)	-9.66
Cc1nn(C)c(N(C)C)c1CNCCNS(C)(=O)=O	-5.05

Structure (SMILES)	cytotoxicity at 10 µM [%]
CCn1ccnc1CN1CCCN(C(=O)c2cccc(C#N)c2)CC1	-12.2
COCC(c1cccc(C(F)(F)F)c1)N(C)C(=O)c1ccncc1 (stereo unspecified)	-14.6
Cc1noc(C)c1CC(=O)OCC(=O)N1CCc2sccc2C1	-0.361
CCc1cc(C)c(C(=O)N2CCCC2CC(=O)c2cnn(C)c2)o1 (stereo unspecified)	5.22
O=C(CCc1cccs1)N1CCC(N2CCNC2=O)CC1	5.37
c1cnnc(N2CCCC(NCc3ccc(-n4cccn4)cc3)C2)c1 (stereo unspecified)	0.241
Cc1oc(-c2ccco2)nc1CC(=O)N1CCN(CC(C)(C)O)CC1	0.626
O=C(c1cc[nH]n1)N1CCC(Nc2cccnn2)CC1	-0.529
CCN1CCCc2cc(-c3cncn3C(C)CN3CCOCC3)ccc21 (stereo unspecified)	12.6
CN(C)CCN(C(=O)Cc1ccc2c(c1)OCCO2)C1CCN(C)CC1	2.16
O[C@]1(c2ccccn2)CC[C@@H]2CN(Cc3cccc4ncccc34)C[C@@H]21	-2.09
CC(=O)N1CC(=O)N(c2ccccc2)CC12CCN(CC1CC1)C2 (stereo unspecified)	4.45
Cc1ccc(C(=O)N2C[C@H]3CCCC(OCc4cccnc4)[C@H]3C2)cn1 (stereo partly specified)	4.93
CC(C)c1nn(C)c(Cl)c1CNCc1ccc2c(c1)OCO2	-1.77
Cc1nc(CN2CCOCC3(CCN(c4ncccn4)CC3)C2)cs1	14.9
Cc1noc([C@H]2C[C@@H]3CCN(CC4CCOCC4)C[C@H]3O2)n1	-103
c1ccc(O[C@@H]2CN(Cc3nccs3)[C@@H]3CCCO[C@@H]32)nc1	-8.52
Cn1ccc(CN2CCCC23CCN(Cc2nccn2C)CC3)n1	-109
O=C(c1cccc(O)c1)N1CCC2(CCN2c2ncccn2)C1 (stereo unspecified)	-139

Source: ChEMBL document CHEMBL4513216, “Probing the Open Global Health Chemical Diversity Library for Multistage-Active Starting Points for Next-Generation Antimalarials” (ACS Infect Dis, 2020)
